Test [1] in a line: HUVEC growth inhibition – cell-based, human, primary screen (AID 575;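 active = viability at or below 30% in both replicate assays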;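 also: 100% = median of untreated cell wells with 0.1% DMSO on each plate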). As to conditions: HUVEC proliferation, CellTiter-Glo luminescence, 72 h; at 10 µM; stronger effect = lower value. In a few lines: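 system = HUVEC primary cells | amount = 1250 cells/well | buffer or medium = supplemented EBM, 2% fetal bovine serum | dosing = single-point 10 µM, DMSO 0.1% final | times = 72 h compound incubation | detection = CTG luminescence | read-out = % viability relative to median vehicle-well signal on each plate | control set = vehicle and MePR control wells | format = collagen-coated 384-well format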
On the technique in general: Cellular ATP, detected with luciferase, serves as a proxy for viable cell number.

The nature of test [2]: H69AR cell proliferation blockers – human, duplicate replicates, primary screen (AID 580).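 Also: 100% = mean luminescence of untreated wells and 0% = no signal.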 As to conditions: H69AR lung tumor cells viability, ATP luminescence, 72 h; at 10 µM; stronger effect = lower value.
The nature of test [3]: MRP1 drug-resistance reversers in H69AR cells – cell-based, doxorubicin co-treatment, pilot screen (AID 601;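 active = viability loss from added drug above about 55%, and viability with drug at most 40%, in both replicates, limit read from the data, passing the limit was not always enough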). To be noted: CellTiter-Glo, 72 h, at 10 µM; for differential viability (reversal): stronger effect = higher value.
Test [4] can be described thus: yeast transport mutant growth inhibition pilot in 384-well plates, post-Golgi transport modulator project (AID 636; in the data active = inhibition above about 31%). To be noted: absorbance 615 nm, about 18 h, stronger effect = higher value.
The nature of test [5]: growth suppression of yeast trafficking mutant, preliminary HTS, modulators of trafficking downstream of Golgi apparatus project, 1536-format plate, OD 615 nm (AID 637; in the data active = inhibition above about 30%). As to conditions: yeast transport mutant growth, absorbance 615 nm, 18 h; stronger effect = higher value.
[6] abbreviates: H69AR cells + 2 uM doxorubicin, measured here: viability with 2 uM doxorubicin, stronger effect = lower value.
Where [7] appears, read: H69AR cells, compound alone cytotoxicity.

In general, viability refers to a read-out of living cells in per cent, often relative to untreated cells. By inhibition is commonly meant the relative decrease from the control value, in per cent.

Active and inactive are the calls of the source.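 The calls were made as follows, unless noted: active = viability at or under a set limit in both replicates, limit being median viability minus 3 SD (cut at about 48% in these data, passing the limit was not always enough); inconclusive = at or under the limit in just one replicate; inactive = at or above the limit in both replicates.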

On to `O=C(Nc1ccc(S(=O)(=O)NCCc2ccccc2)cc1)c1ccc(Br)o1`, for which the viability in test [1] was 72.4% (inactive); in test [2], 108% (inactive); in test [3] (setting [6]), 91.5%; in test [3] (setting [7]), 108%. In test [3] (H69AR cells + 2 uM doxorubicin), the differential viability (reversal) is 16.8% (inactive). Moreover, the inhibition in test [4] was -1.32% (inactive); in test [5], -6.35% (inactive).

For `Nc1nc(SCCOc2ccccc2)n[nH]1`, the viability in test [1] is 94.1% (inactive); in test [2], 97% (inactive); in test [3] (setting [6]), 90.8%; in test [3] (setting [7]), 97%. Also, the differential viability (reversal) in test [3] (H69AR cells + 2 uM doxorubicin) was 6.12% (inactive). For the same molecule, the inhibition is -5.19% (inactive) in test [4] and -5.24% (inactive) in test [5].

With `CN(C)C(=O)C12CCC(C)(c3nc4ccccc4nc31)C2(C)C` (configuration not stated), the viability in test [1] is 105% (inactive); in test [2], 88.8% (inactive); in test [3] (setting [6]) it was 85.8%; in test [3] (setting [7]), 88.8%. Also, the differential viability (reversal) in test [3] (H69AR cells + 2 uM doxorubicin) is 2.95% (inactive). The results for the inhibition in test [4] and in test [5] were 3.03% (inactive) and -4.6% (inactive), respectively.

For `O=C(Oc1ccccc1)c1cccc(COC(=O)c2cnccn2)c1`, the viability in test [1] is 84.9% (inactive); in test [2], 103% (inactive); in test [3] (setting [6]), 88.4%; in test [3] (setting [7]) it was 103%. Besides, in test [3] (H69AR cells + 2 uM doxorubicin), the differential viability (reversal) was 14.2% (inactive). The inhibition in test [4] was -6.13% (inactive); in test [5], 4.13% (inactive).

Take `O=C(CP(=O)(c1ccccc1)c1ccccc1)N1CCCCC1`: the viability in test [1] was 111% (inactive); in test [2], 106% (inactive); in test [3] (setting [6]), 86.9%; in test [3] (setting [7]), 106%. The differential viability (reversal) in test [3] (H69AR cells + 2 uM doxorubicin) was 19% (inactive). The inhibition is -3.51% (inactive) in test [4] and 6.83% (inactive) in test [5].

`CCc1nc(C)ccc1OCC(=O)O`: the viability was 102% (inactive) in test [1], 93% (inactive) in test [2], 106% in test [3] (setting [6]) and 93% in test [3] (setting [7]). Further, the differential viability (reversal) in test [3] (H69AR cells + 2 uM doxorubicin) was -12.6% (inactive). The inhibition was 4.8% (inactive) in test [4] and 2.7% (inactive) in test [5].

For `COc1cccc(CN(C(=O)c2cc3ccccc3oc2=O)C2CC2)c1`, the viability in test [1] is 99.1% (inactive); in test [2], 102% (inactive); in test [3] (setting [6]), 96.1%; in test [3] (setting [7]), 102%. For the same molecule, the differential viability (reversal) in test [3] (H69AR cells + 2 uM doxorubicin) was 5.67% (inactive). Besides, the inhibition in test [4] is -0.13% (inactive); in test [5], 0% (inactive).

For the molecule `CCCCCn1c(CN(C)Cc2ccccc2)nc2c1c(=O)n(C)c(=O)n2C`, the viability in test [1] was 85.8% (inactive); in test [2], 79.8% (inactive); in test [3] (setting [6]), 68.3%; in test [3] (setting [7]) it was 79.8%. Further, the differential viability (reversal) in test [3] (H69AR cells + 2 uM doxorubicin) was 11.4% (inactive). Besides, the inhibition is 1.45% (inactive) in test [4] and 4.76% (inactive) in test [5].

For `C#CCN1C(=O)C(O)(CC(=O)c2cc(OC)ccc2OC)c2ccccc21` (configuration not stated), the viability was 78.6% (inactive) in test [1], 38.7% (active) in test [2], 55.5% in test [3] (setting [6]) and 38.7% in test [3] (setting [7]). Moreover, the differential viability (reversal) in test [3] (H69AR cells + 2 uM doxorubicin) was -16.8% (inactive). Besides, the inhibition was -4.8% (inactive) in test [4] and 1.9% (inactive) in test [5].

Regarding `CCc1cc2c(NCCC(=O)O)nc(C)nc2s1`, the viability is 89.2% (inactive) in test [1], 75.5% (inactive) in test [2], 87.6% in test [3] (setting [6]) and 75.5% in test [3] (setting [7]). Besides, in test [3] (H69AR cells + 2 uM doxorubicin), the differential viability (reversal) was -12.1% (inactive). The inhibition in test [4] was 0.65% (inactive); in test [5], 13.3% (inactive).

As for `CC(C(N)=O)N1C(=O)C2C3C=CC(C3)C2C1=O` (configuration not stated), the viability is 85.1% (inactive) in test [1], 106% (inactive) in test [2], 95.2% in test [3] (setting [6]) and 106% in test [3] (setting [7]). Moreover, in test [3] (H69AR cells + 2 uM doxorubicin), the differential viability (reversal) was 10.4% (inactive). Further, the results for the inhibition in test [4] and in test [5] were -1.6% (inactive) and -2.22% (inactive), respectively.

Consider `Cn1c(=O)[nH]c(=O)c2c1nc(N1CCNCC1)n2Cc1cccc2ccccc12`, for which the viability in test [1] is 85.5% (inactive); in test [2], 88.8% (inactive); in test [3] (setting [6]), 86.4%; in test [3] (setting [7]), 88.8%. Besides, the differential viability (reversal) in test [3] (H69AR cells + 2 uM doxorubicin) is 2.38% (inactive). The inhibition was -1.56% (inactive) in test [4] and 4.76% (inactive) in test [5].

As for `CCn1cc(/C=C(/C#N)S(=O)(=O)c2ccccc2)cn1`, the viability is 110% (inactive) in test [1], 95.3% (inactive) in test [2], 85.8% in test [3] (setting [6]) and 95.3% in test [3] (setting [7]). Further, the differential viability (reversal) in test [3] (H69AR cells + 2 uM doxorubicin) was 9.54% (inactive). The inhibition in test [4] is -7.24% (inactive); in test [5] it was -4.6% (inactive).

For the molecule `CN=C(Nc1ccc2c(c1)OCO2)SC1CC(=O)N(c2ccccc2)C1=O` (configuration not stated), the viability is 78.3% (inactive) in test [1], 82.3% (inactive) in test [2], 82.3% in test [3] (setting [6]) and 82.3% in test [3] (setting [7]). The differential viability (reversal) in test [3] (H69AR cells + 2 uM doxorubicin) was -0.04% (inactive). Also, the values for the inhibition in test [4] and in test [5] were -4.93% (inactive) and -0.79% (inactive), respectively.

For the molecule `CCCC(=O)Nc1ccccc1-c1nnn(CC(=O)Nc2ccc(OC)cc2)n1`, the viability is 73.8% (inactive) in test [1], 83.1% (inactive) in test [2], 97.2% in test [3] (setting [6]) and 83.1% in test [3] (setting [7]). The differential viability (reversal) in test [3] (H69AR cells + 2 uM doxorubicin) is -14.1% (inactive). For the same molecule, the inhibition in test [4] was -3.33% (inactive); in test [5], 5.4% (inactive).

For the molecule `O=C(CN1CCOCC1)Nc1cccc(C(=O)Nc2cccc(C(F)(F)F)c2)c1`, the viability in test [1] was 95.5% (inactive); in test [2], 101% (inactive); in test [3] (setting [6]), 92.4%; in test [3] (setting [7]), 101%. In test [3] (H69AR cells + 2 uM doxorubicin), the differential viability (reversal) is 8.35% (inactive). Besides, the inhibition is -0.26% (inactive) in test [4] and 0% (inactive) in test [5].

As to `CCOc1ccccc1N(CC(=O)N1CCOCC1)S(=O)(=O)c1ccccc1`, the viability in test [1] was 108% (inactive); in test [2], 99% (inactive); in test [3] (setting [6]) it was 97.8%; in test [3] (setting [7]) it was 99%. Moreover, the differential viability (reversal) in test [3] (H69AR cells + 2 uM doxorubicin) is 1.18% (inactive). For the same molecule, the inhibition in test [4] was 2.8% (inactive); in test [5], -4.76% (inactive).

Consider `Nc1nc(-c2ccccc2)cc(C(F)(F)F)n1`, for which the viability is 95.4% (inactive) in test [1], 103% (inactive) in test [2], 94.1% in test [3] (setting [6]) and 103% in test [3] (setting [7]). Also, in test [3] (H69AR cells + 2 uM doxorubicin), the differential viability (reversal) was 8.53% (inactive). Moreover, the inhibition was -3.51% (inactive) in test [4] and 1.27% (inactive) in test [5].

On to `O=C(CCSc1nc(-c2ccco2)cc(C(F)(F)F)n1)NCCc1ccccc1`, for which the viability in test [1] is 80.7% (inactive); in test [2] it was 79% (inactive); in test [3] (setting [6]), 94.4%; in test [3] (setting [7]), 79%. For the same molecule, the differential viability (reversal) in test [3] (H69AR cells + 2 uM doxorubicin) is -15.4% (inactive). For the same molecule, the inhibition is -4.53% (inactive) in test [4] and 1.11% (inactive) in test [5].

Consider `Nc1ccc(Sc2nnnn2-c2ccccc2)c(Cl)c1`, for which the viability in test [1] was 101% (inactive); in test [2], 92% (inactive); in test [3] (setting [6]), 102%; in test [3] (setting [7]), 92%. Moreover, in test [3] (H69AR cells + 2 uM doxorubicin), the differential viability (reversal) is -9.96% (inactive). The inhibition was -6.32% (inactive) in test [4] and -2.06% (inactive) in test [5].

As for `COC(=O)Cc1c(C)nc2nc(-c3ccccc3)[nH]n2c1=O`, the viability in test [1] was 90.8% (inactive); in test [2], 102% (inactive); in test [3] (setting [6]), 106%; in test [3] (setting [7]), 102%. For the same molecule, in test [3] (H69AR cells + 2 uM doxorubicin), the differential viability (reversal) was -4.13% (inactive). Also, the inhibition was 0.53% (inactive) in test [4] and -5.56% (inactive) in test [5].

The record behind these values is PubChem BioAssay.
